# Experimental data published in ChEMBL document CHEMBL4406918, “Inhibitory Effects of Multivalent Polypeptides on the Proliferation and Metastasis of Breast Cancer Cells” (ACS Med Chem Lett, 2019).
# Calls of active or inactive are those of the source. The calls are words filed in the database; no cut-off is given here. Where a SMILES comes first, the peptide text is derived from it. Side-chain parts run from the residue outwards.
# Legend:
# 4T1 [1] = assay: Antiinvasive activity in mouse 4T1 cells assessed as inhibition of cell invasion at 0.2 mM incubated for 24 hrs by crystal violet staining based matrigel invasion assay relative to control; assay type: functional; settings: 4T1, 24 h
# Summary of the method: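 4T1 cells, Matrigel-coated Transwell invasion with 0.2 mM compound. Invasion rate comes from counting cells on the underside of the Matrigel-coated porous membrane, relative to untreated control. Mean ± SD, n = 3.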
# [2] = Toxicity in BALB/c mouse xenografted with mouse 4T1 cells assessed as change in serum creatinine level at 10 mg/kg administered intratumorally and measured after 24 days; assay type: organism-based; settings: in vivo, other, 576 h
# [3] = Toxicity in BALB/c mouse xenografted with mouse 4T1 cells assessed as change in blood urea nitrogen level at 10 mg/kg administered intratumorally and measured after 24 days; assay type: organism-based; settings: in vivo, other, 576 h
# 4T1 [4] = assay: Antitumour activity against mouse 4T1 cells xenografted in BALB/c mouse assessed as increase in damage of tumor tissue at 10 mg/kg administered intratumorally and measured after 24 days by H and E staining based inverted optical microscopic method; assay type: functional, organism-based
# Summary of the method: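 Tumours from 4T1-bearing BALB/c mice given 6 doses of 10 mg/kg (saline control) were sectioned and stained with H&E, plus CD31, Ki-67 and TUNEL.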
# [5] = Stability in fetal bovine serum assessed as parent compound remaining measured after 12 hrs by RP-HPLC analysis; assay type: ADME, cell-free, Bos taurus; settings: cattle, read-out: Stability
# Summary of the method: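 Peptides incubated in serum, and the fraction of intact YSL was measured over time up to 12 h, including a 4 h point.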
# 4T1 [6] = assay: Antiproliferative activity against mouse 4T1 cells at 0.1 mM incubated for 24 hrs by MTT assay; assay type: functional, cell-based
# 4T1 [7] = assay: Antiproliferative activity against mouse 4T1 cells assessed as cell death at 0.2 mM incubated for 24 hrs by MTT assay relative to control; assay type: functional
# Summary of the method: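 Mouse 4T1 breast cancer cells exposed for 24 h (doses include 0.1 and 0.2 mM), then read by MTT for viability or cell death. Mean ± SD, n = 6.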
# Erythrocyte = assay: Hemolytic activity in BALB/c mouse RBC at 3.2 mM incubated for 2 hrs by UV-Vis spectrophotometric analysis; assay type: ADME, cell-based; settings: 3200 µM
# Summary of the method: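 Hemolysis assay on red blood cells with dendrimers up to 3.2 mM. Result is expressed as hemolysis rate, with under 5% taken as acceptable.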
# 4T1 [8] = assay: Induction of apoptosis in mouse 4T1 cells at 0.8 mM incubated for 24 hrs by PI staining based inverted microscopic method; assay type: functional, cell-based
# Summary of the method: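 Live–dead staining of 4T1 cells after 24 h exposure, with PI uptake imaged microscopically. A higher 0.8 mM dose was also tested.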
# 4T1 [9] = assay: Induction of cell cycle arrest in mouse 4T1 cells assessed as accumulation at G0/G1 phase at 0.4 mM incubated for 24 hrs by PI staining based flow cytometric analysis (reference value: 37.78%); assay type: functional
# 4T1 [10] = assay: Induction of cell cycle arrest in mouse 4T1 cells assessed as accumulation at S phase at 0.4 mM incubated for 24 hrs by PI staining based flow cytometric analysis (Rvb =42.35%); assay type: functional
# 4T1 [11] = assay: Induction of cell cycle arrest in mouse 4T1 cells assessed as accumulation at G2/M phase at 0.4 mM incubated for 24 hrs by PI staining based flow cytometric analysis (reference value: 19.82%); assay type: functional
# 4T1 [12] = assay: Induction of apoptosis in mouse 4T1 cells assessed as viable cells at 0.4 mM incubated for 24 hrs by Annexin V-FITC/PI based FACS analysis (reference value: 92.2%); assay type: functional; settings: 4T1, 24 h, read-out: Activity
# 4T1 [13] = assay: Induction of apoptosis in mouse 4T1 cells assessed as early apoptotic cells at 0.4 mM incubated for 24 hrs by Annexin V-FITC/PI based FACS analysis (reference value: 0.76%); assay type: functional
# 4T1 [14] = assay: Induction of apoptosis in mouse 4T1 cells assessed as late apoptotic cells at 0.4 mM incubated for 24 hrs by Annexin V-FITC/PI based FACS analysis (reference value: 6.62%); assay type: functional
# 4T1 [15] = assay: Induction of apoptosis in mouse 4T1 cells assessed as necrotic cells at 0.4 mM incubated for 24 hrs by Annexin V-FITC/PI based FACS analysis (reference value: 0.47%); assay type: functional
# 4T1 [16] = assay: Inhibition of cell migration in mouse 4T1 cells assessed as wound closure rate at 0.2 mM measured up to 36 hrs by inverted optical microscopic method based wound healing assay (reference value: 82%); assay type: functional; design: scale not given: the % may be the effect or the level left
# 4T1 [17] = assay: Inhibition of cell migration in mouse 4T1 cells assessed as migration frequency at 0.2 mM incubated for 24 hrs by crystal violet staining based transwell assay relative to control; assay type: functional; design: scale not given: the % may be the effect or the level left
# Summary of the method: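 4T1 cells, Transwell migration with 24 h exposure to 0.2 mM. Migration rate comes from counting cells on the bottom of the porous membrane. Mean ± SD, n = 3.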
# 4T1 [18] = assay: Inhibition of metastasis in mouse 4T1 cells assessed as formation of pseudopods at 0.2 mM incubated for 24 hrs by SEM analysis; assay type: functional, cell-based
# Summary of the method: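 4T1 cells treated 24 h, then imaged by scanning electron microscopy for pseudopod formation. Dendrimers were tested at 0.2 mM and the reference at 10–5 mM.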
# 4T1 [19] = assay: Inhibition of metastasis in mouse 4T1 cells assessed as disruption in F-actin arrangement at 0.2 mM incubated for 24 hrs by Hoechst 33342 staining based confocal laser scanning microscopic method; assay type: functional, cell-based
# Summary of the method: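 After 24 h at 0.2 mM, 4T1 cells were stained for F-actin with Alexa Fluor 488 phalloidin and for nuclei with Hoechst 33342, then imaged by fluorescence for cytoskeletal arrangement and cell morphology.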
# 4T1 [20] = assay: Inhibition of metastasis in mouse 4T1 cells assessed as cell shrinkage at 0.2 mM incubated for 24 hrs by Hoechst 33342 staining based confocal laser scanning microscopic method; assay type: functional
# Summary of the method: (§1)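 After 24 h treatment, 4T1 cells were stained with Alexa Fluor 488 phalloidin for F-actin and Hoechst 33342 for nuclei, then imaged by fluorescence microscopy to assess cytoskeleton and cell morphology.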
# 4T1 [21] = assay: Inhibition of metastasis in mouse 4T1 cells assessed as shortening in actin filaments at 0.2 mM incubated for 24 hrs by Hoechst 33342 staining based confocal laser scanning microscopic method; assay type: functional, cell-based; summary of the method: as §1
# 4T1 [22] = assay: Antitumour activity against mouse 4T1 cells xenografted in BALB/c mouse assessed as increase in cytotoxic tumor cell death at 10 mg/kg administered intratumorally and measured after 24 days by H and E staining based inverted optical microscopic method; assay type: functional, organism-based
# Summary of the method: (§2)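 BALB/c mice bearing subcutaneous 4T1 tumours received 6 doses at 10 mg/kg body weight, matched for YSL monomer molar amount, with saline as control. Tumour sections were stained for H&E, CD31, Ki-67 and TUNEL. n = 5.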
# 4T1 [23] = assay: Antitumour activity against mouse 4T1 cells xenografted in BALB/c mouse assessed as increase in number of TUNEL positive cells at 10 mg/kg administered intratumorally and measured after 24 days by H and E staining based inverted optical microscopic method; assay type: functional, organism-based; summary of the method: as §2
# 4T1 [24] = assay: Antitumour activity against mouse 4T1 cells xenografted in BALB/c mouse assessed as reduction in number of lung tumor metastatic nodules at 10 mg/kg administered intratumorally and measured after 24 days by H and E staining based inverted optical microscopic method; assay type: functional, organism-based
# Summary of the method: (§3)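 After 6 doses of 10 mg/kg to 4T1 tumour-bearing BALB/c mice (saline control), lungs were photographed whole and examined histopathologically for the number and size of metastatic nodules.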
# 4T1 [25] = assay: Antitumour activity against mouse 4T1 cells xenografted in BALB/c mouse assessed as reduction in size of lung tumor metastatic nodules at 10 mg/kg administered intratumorally and measured after 24 days by H and E staining based inverted optical microscopic method; assay type: functional, organism-based; summary of the method: as §3
# [26] = Toxicity in BALB/c mouse xenografted with mouse 4T1 cells assessed as induction of morphological lesions in liver at 10 mg/kg administered intratumorally and measured after 24 days by H and E staining based inverted optical microscopic method; assay type: organism-based; settings: in vivo, other, 576 h
# [27] = Toxicity in BALB/c mouse xenografted with mouse 4T1 cells assessed as induction of morphological lesions in heart at 10 mg/kg administered intratumorally and measured after 24 days by H and E staining based inverted optical microscopic method; assay type: organism-based; settings: in vivo, other, 576 h
# [28] = Toxicity in BALB/c mouse xenografted with mouse 4T1 cells assessed as induction of morphological lesions in spleen at 10 mg/kg administered intratumorally and measured after 24 days by H and E staining based inverted optical microscopic method; assay type: organism-based; settings: in vivo, other, 576 h
# [29] = Toxicity in BALB/c mouse xenografted with mouse 4T1 cells assessed as induction of morphological lesions in kidney at 10 mg/kg administered intratumorally and measured after 24 days by H and E staining based inverted optical microscopic method; assay type: organism-based; settings: in vivo, other, 576 h
# [30] = Toxicity in BALB/c mouse xenografted with mouse 4T1 cells assessed as change in body weight at 10 mg/kg administered intratumorally and measured after 24 days; assay type: organism-based; settings: in vivo, other, 576 h
# Summary of the method: (§4)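 BALB/c mice bearing subcutaneous 4T1 tumours received 6 doses of 10 mg/kg, with equal YSL-monomer molar amounts across compounds and saline as control. Tumour volume growth curves and body weights were tracked. Mean ± SD, n = 5.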
# [31] = biological target: Matrix metalloproteinase-9 (Mus musculus) (UniProt P41245); assay: Residual MMP9 activity in mouse 4T1 cells at 0.2 mM incubated for 24 hrs by coomassie brilliant blue staining based gelatin zymography assay relative to control
# Sequence of Matrix metalloproteinase-9 (Mus musculus) (P41245 whole entry): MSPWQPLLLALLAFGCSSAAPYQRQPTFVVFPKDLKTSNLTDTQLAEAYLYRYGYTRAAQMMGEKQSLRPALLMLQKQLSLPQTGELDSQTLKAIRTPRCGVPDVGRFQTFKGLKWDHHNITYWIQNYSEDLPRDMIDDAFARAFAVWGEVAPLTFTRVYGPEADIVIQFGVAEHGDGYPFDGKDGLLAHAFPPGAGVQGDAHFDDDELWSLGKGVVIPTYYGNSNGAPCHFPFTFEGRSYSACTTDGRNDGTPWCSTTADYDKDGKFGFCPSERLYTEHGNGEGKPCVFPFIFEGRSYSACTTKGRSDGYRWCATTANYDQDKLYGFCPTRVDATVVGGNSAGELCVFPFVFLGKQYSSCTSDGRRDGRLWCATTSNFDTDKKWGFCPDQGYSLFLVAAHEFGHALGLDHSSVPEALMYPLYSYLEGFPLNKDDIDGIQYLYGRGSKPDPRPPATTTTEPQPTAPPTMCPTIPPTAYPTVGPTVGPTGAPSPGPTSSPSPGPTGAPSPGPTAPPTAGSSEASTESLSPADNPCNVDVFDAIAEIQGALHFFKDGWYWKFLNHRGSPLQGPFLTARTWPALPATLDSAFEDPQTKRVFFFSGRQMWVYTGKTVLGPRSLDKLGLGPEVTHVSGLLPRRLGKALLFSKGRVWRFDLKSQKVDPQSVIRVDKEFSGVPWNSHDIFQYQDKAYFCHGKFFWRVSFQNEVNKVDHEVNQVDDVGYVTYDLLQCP
# 4T1 [32] = assay: Antitumour activity against mouse 4T1 cells xenografted in BALB/c mouse assessed as inhibition in tumor growth at 10 mg/kg administered intratumorally and measured every 3 days for 24 days; assay type: functional, organism-based; summary of the method: as §4
SMILES,inhibition at 200 µM (4T1 [1]) [%],Activity [2],Activity [3],Activity (4T1 [4]),remaining at 12 h [5] [%],Activity (4T1 [6]),Activity (4T1 [7]) [%],Activity (Erythrocyte),Activity (4T1 [8]),Activity (4T1 [9]) [%],Activity (4T1 [10]) [%],Activity (4T1 [11]) [%],viability at 400 µM (4T1 [12]) [%],Activity (4T1 [13]) [%],Activity (4T1 [14]) [%],Activity (4T1 [15]) [%],Activity (4T1 [16]) [%],Activity (4T1 [17]) [%],F-actin disruption (qualitative) (4T1 [19]),Activity (4T1 [23]),other results
COC(=O)[C@H](CCCCNC(=O)[C@H](CCCCNC(=O)[C@H](CC(C)C)NC(=O)[C@H](CO)NC(=O)[C@@H](N)Cc1ccc(O)cc1)NC(=O)[C@H](CC(C)C)NC(=O)[C@H](CO)NC(=O)[C@@H](N)Cc1ccc(O)cc1)NC(=O)[C@H](CCCCNC(=O)[C@H](CC(C)C)NC(=O)[C@H](CO)NC(=O)[C@@H](N)Cc1ccc(O)cc1)NC(=O)[C@H](CC(C)C)NC(=O)[C@H](CO)NC(=O)[C@@H](N)Cc1ccc(O)cc1,41,Non-Toxic,Non-Toxic,Active,> 80,inactive,10,Non-Toxic,Active,38.06,46.98,15.31,77.7,0.7,20.4,1.23,76,39,Active,Active,inhibition (4T1 [18]): inactive; inhibition (4T1 [20]): Active; inhibition (4T1 [21]): Active; Activity (4T1 [22]): Active; Activity (4T1 [24]): Active; Activity (4T1 [25]): Active; Activity [26]: Non-Toxic; Activity [27]: Non-Toxic; Activity [28]: Non-Toxic; Activity [29]: Non-Toxic; Activity [30]: Non-Toxic; residual activity [31]: 70%
COC(=O)[C@H](CCCCNC(=O)[C@H](CC(C)C)NC(=O)[C@H](CO)NC(=O)[C@@H](N)Cc1ccc(O)cc1)NC(=O)[C@H](CC(C)C)NC(=O)[C@H](CO)NC(=O)[C@@H](N)Cc1ccc(O)cc1 (H-YSLK([Leu-Ser-Tyr])-OMe),70,Non-Toxic,Non-Toxic,Active,> 80,inactive,5,Non-Toxic,Active,37.72,47.25,15.35,80.2,0.77,18.8,0.26,79,68,Active,Active,Activity (4T1 [32]): Active; Activity (4T1 [24]): Active; Activity (4T1 [25]): Active; Activity [26]: Non-Toxic; Activity [27]: Non-Toxic; Activity [28]: Non-Toxic; Activity [29]: Non-Toxic; Activity [30]: Non-Toxic; residual activity [31]: 75%
